# From article PMC10922812 (Antiviral research, 2024)
# Experiments:
# [1] = system: JCPyV; assay: NCC drug screen, In-Cell Western; type: cell-based, JC polyomavirus; details: inhibitor 10 μM, SVGA cells, MOI = 0.5 FFU/cell, 72 h, VP1 ICW
# [2] = system: JCPyV; assay: JCPyV infection by FFU infectivity assay; type: cell-based, JC polyomavirus; details: 48 h, vs DMSO control
# [3] = system: JCPyV; assay: JCPyV infection by ICW assay; type: cell-based, JC polyomavirus; details: for % JCPyV infection (ICW, TAg): MOI = 1 FFU/cell, 48 h, vs DMSO control (Fig. 2); for JCPyV infection (ICW validation of screen hits): cell type not stated, data not shown
# [4] = system: pERK; assay: pERK assay by ICW; type: cell-based; details: 24 h treatment, no virus
# [5] = system: SV40; assay: SV40 infection by FFU infectivity assay; type: cell-based, simian virus 40; details: Vero cells, MOI = 1 FFU/cell, 48 h
# [6] = system: HeLa cells; assay: MTS cell viability assay, HeLa cells; type: cell-based; details: HeLa 24 h, vs DMSO control
# [7] = system: JCPyV; assay: JCPyV-647 attachment by flow cytometry; type: cell-based, JC polyomavirus; details: HEK-2C cells pre-treated 1 h, virus on ice 1 h, vs DMSO
# [8] = system: JCPyV; assay: JCPyV infectious clone transfection, VP1+ nuclei by FFU assay; type: cell-based, JC polyomavirus; details: SVGA cells, TFP 15 μM, day 3 or day 7
# How it was run: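 SVGA cells at 50% confluence were pre-treated 1 h at 37°C with test compound or DMSO. They were transfected with 2 μg/well linearized JC pUC19 (pUC19 control) using Fugene 6 (1.5 μl:1 μg DNA) with compound present. Medium was replaced with 10% MEM after 6 h. Cells were fixed and stained for VP1 (1:40). % VP1+ nuclei was VP1+ over DAPI+ cells at 10X, 5 fields/well.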
# [9] = system: SVGA cells; assay: MTS cell viability assay, SVGA cells; type: cell-based, human
# [10] = system: reovirus; details: ref Mainou, Zamora et al. 2013; cited from earlier work
# [11] = ref Kang, Hong et al. 2017; cited from earlier work
# [12] = system: reovirus; assay: Reovirus infection by FFU infectivity assay; type: cell-based; details: HeLa cells, MOI = 300 FFU/cell, 24 h
# How it was run: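 HeLa cells at 70% confluence were pre-treated 1 h at 37°C with test compound in 10% DMEM (triplicate wells). Infection ran 1 h at RT without compound, then cells were refed with compound-containing DMEM for 24 h at 37°C. Cells were PFA-fixed and stained with reovirus antisera (1:500), anti-rabbit secondary and DAPI. % infection was positive over DAPI+ cells per 10X field, 5 fields/well.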
# [13] = system: Vero cells; assay: MTS cell viability assay, Vero cells; type: cell-based, African green monkey; details: vs DMSO control
# [14] = system: RPTEC; assay: MTS cell viability assay, RPTEC; type: cell-based, human; details: RPTEC 48 h, vs DMSO control
# [15] = system: HEK-2C cells; assay: MTS cell viability assay, HEK-2C cells; type: cell-based
# [16] = system: SARS-CoV-2; details: ref Yuan, Dong et al. 2022; cited from earlier work
# [17] = system: BKPyV; assay: BKPyV infection by FFU infectivity assay; type: cell-based, BK polyomavirus; details: Vero cells, MOI = 4 FFU/cell, 72 h
# How it was run: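 Vero E6 cells at 70% confluence were pre-treated 1 h at 37°C with test compound in 10% DMEM (triplicate wells). Infection ran 2 h at 37°C without compound, then cells were refed with compound-containing DMEM for 72 h. Cells were PFA-fixed and stained for VP1 (1:40) with DAPI. % infection was VP1+ cells over DAPI+ cells per 20X field, 5 fields/well.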
# [18] = system: SARS-CoV-2; type: cell-based; details: Vero cells, TCID50 = 0.025/cell, 24 h
# [19] = system: SV40; details: ref Dobson, Mankouri and Whitehouse 2020; cited from earlier work
# [20] = system: MCPyV; details: ref Dobson, Mankouri and Whitehouse 2020; cited from earlier work
# [21] = HEK-2C cells, MOI = 0.5 FFU/cell
# [22] = primary RPTECs, MOI = 2 FFU/cell
# [23] = SVGA 48 h, MTS, vs DMSO control
# [24] = HEK-2C 48 h, MTS, vs DMSO control
smiles,measurement,setting,value
COC(=O)C1=C(C)NC(C)=C(C(=O)OC)C1c1ccccc1[N+](=O)[O-] [Nifedipine],JCPyV infection in NCC drug screen (hit by normalized z-score),[1],hits
same,"% JCPyV infection (FFU, TAg)",[2]; [21],significantly reduced JCPyV infection
same,"% JCPyV infection (FFU, TAg)","[2]; SVGA cells, MOI = 1 FFU/cell",did not reduce JCPyV infection
same,"% JCPyV infection (FFU, TAg)",[2]; [22],significantly reduced JCPyV infection
same,"% JCPyV infection (ICW, TAg)",[3]; HEK-2C cells,significant reduction
same,% pERK expression (ICW),[4]; HEK-2C cells,significant reduction in pERK levels
same,% pERK expression (ICW),[4]; SVGA cells,significant reduction in pERK levels
same,"% SV40 infection (FFU, VP1)",[5],did not reduce SV40 infection
"CN1CCN(CCCN2c3ccccc3Sc3ccc(C(F)(F)F)cc32)CC1 [TFP, trifluoperazine]",Concentration with % Viability < 80%,[6],15 µM
same,Concentration with % Viability ≥ 80%,[6],10 µM
same,Concentration with % Viability ≥ 100%,[6],7.5 µM
same,JCPyV infection in NCC drug screen (hit by normalized z-score),[1],hits
same,"% JCPyV infection (FFU, TAg)",[2]; [21],significant reduction of JCPyV infection
same,"% JCPyV infection (FFU, TAg)","[2]; SVGA cells, MOI = 1 FFU/cell",significant reduction of JCPyV infection
same,"% JCPyV infection (FFU, TAg)",[2]; [22],significantly reduced JCPyV infection
same,"JCPyV attachment (JCPyV-647, flow cytometry)",[7],no significant difference in JCPyV attachment
same,% VP1+ nuclei after transfection of JCPyV infectious clone,[8],modest reduction in JCPyV VP1+ cells
same,Concentration with % Viability < 80%,[9]; [23],30 µM
same,Concentration with % Viability ≥ 90%,[9]; [23],20 µM
same,Concentration with % Viability ≥ 100%,"[9]; SVGA 7 days, MTS, vs DMSO control",15 µM
same,reovirus infection,[10],not impacted
same,crossing the blood-brain barrier,[11],capable of crossing the blood-brain barrier
same,% reovirus infection (FFU),[12],not impacted
same,Concentration with % Viability ≥ 100%,[13]; Vero 24 h,10 µM
same,Concentration with % Viability ≥ 100%,[13]; Vero 48 h,20 µM
same,Concentration with % Viability < 80%,[13]; Vero 72 h,30 µM
same,Concentration with % Viability ≥ 100%,[13]; Vero 72 h,15 µM
same,Concentration with % Viability ≥ 90%,[14],7.5 µM
same,Concentration with % Viability ≥ 95%,[14],5 µM
same,Concentration with % Viability < 80%,[15]; [24],30 µM
same,Concentration with % Viability ≥ 85%,[15]; [24],20 µM
same,Concentration with % Viability ≥ 100%,[15]; [24],7.5 µM
same,SARS-CoV-2 infection,[16],inhibited
same,"% JCPyV infection (ICW, TAg)",[3]; HEK-2C cells,significant reduction in JCPyV infection
same,"% JCPyV infection (ICW, TAg)",[3]; SVGA cells,significant reduction in JCPyV infection
same,% BKPyV infection (FFU),[17],significantly reduced
same,"% SV40 infection (FFU, VP1)",[5],significantly reduced
same,"% SARS-CoV-2 infection (FFU, NP)",[18],dramatically impaired SARS-CoV-2 infection
COc1ccc(CCN(C)CCCC(C#N)(c2ccc(OC)c(OC)c2)C(C)C)cc1OC (stereo not drawn) [Verapamil],SV40 infection,[19],reduces
same,MCPyV infection,[20],reduces
NCCCCCCNS(=O)(=O)c1cccc2c(Cl)cccc12 [W-7],"% JCPyV infection (FFU, TAg)",[2]; [21],significant reduction of JCPyV infection
same,"% JCPyV infection (FFU, TAg)","[2]; SVGA cells, MOI = 1 FFU/cell",significant reduction of JCPyV infection
same,"% JCPyV infection (ICW, TAg)",[3]; HEK-2C cells,decreased JCPyV infection
same,"% JCPyV infection (ICW, TAg)",[3]; SVGA cells,decreased JCPyV infection
same,% BKPyV infection (FFU),[17],significantly reduced
same,"% SV40 infection (FFU, VP1)",[5],significantly reduced
same,"% SARS-CoV-2 infection (FFU, NP)",[18],dramatically impaired SARS-CoV-2 infection
"CCOC(=O)C1=C(C)NC(C)=C(C(=O)OC)C1c1cccc([N+](=O)[O-])c1 (stereo not drawn) [nitrendipine, Nitrendipine]","% JCPyV infection (FFU, TAg)","[2]; SVGA cells, MOI = 1 FFU/cell",did not significantly reduce JCPyV infection
CC1(C)O[C@@H]2[C@@H](CO[C@@]3(COS(N)(=O)=O)OC(C)(C)O[C@@H]23)O1 [topiramate],JCPyV infection in NCC drug screen (hit by normalized z-score),[1],hits
same,JCPyV infection (ICW validation of screen hits),[3],did not significantly reduce infection
COCCOC(=O)C1=C(C)NC(C)=C(C(=O)OC(C)C)C1c1cccc([N+](=O)[O-])c1 (stereo not drawn) [Nimodipine],JCPyV infection in NCC drug screen (hit by normalized z-score),[1],hits
same,"% JCPyV infection (FFU, TAg)","[2]; SVGA cells, MOI = 1 FFU/cell",did not significantly reduce JCPyV infection
same,"% JCPyV infection (ICW, TAg)",[3]; HEK-2C cells,modestly reduced
same,"% JCPyV infection (ICW, TAg)",[3]; SVGA cells,modestly reduced
O=C1CN(/N=C/c2ccc(-c3ccc([N+](=O)[O-])cc3)o2)C(O)=N1 [dantrolene sodium],JCPyV infection in NCC drug screen (hit by normalized z-score),[1],hits
same,JCPyV infection (ICW validation of screen hits),[3],did not significantly reduce infection
COc1ccc2cc1Oc1ccc(cc1)C[C@H]1c3cc(c(OC)cc3CCN1C)Oc1c(OC)c(OC)cc3c1[C@H](C2)N(C)CC3 [Tetrandrine],"% JCPyV infection (FFU, TAg)",[2]; [21],significantly impaired
same,"% JCPyV infection (FFU, TAg)","[2]; SVGA cells, MOI = 1 FFU/cell",not impacted
same,SV40 infection,[19],drastically reduced
same,Concentration with % Viability ≥ 100%,"[9]; human, 48 h",10 µM
same,MCPyV infection,[20],drastically reduced
same,Concentration with % Viability < 80%,"[15]; human, 48 h",10 µM
same,Concentration with % Viability ≥ 90%,"[15]; human, 48 h",7 µM
same,Concentration with % Viability ≥ 95%,"[15]; human, 48 h",1 µM
same,"% JCPyV infection (ICW, TAg)",[3]; HEK-2C cells,significant reduction in infection
same,"% JCPyV infection (ICW, TAg)",[3]; SVGA cells,"slight, but not statistically significant, increase"
same,% pERK expression (ICW),[4]; HEK-2C cells,reduction in pERK levels
same,% pERK expression (ICW),[4]; SVGA cells,dramatic increase in pERK
same,"% SV40 infection (FFU, VP1)",[5],potently inhibited
"Fc1ccc(C(c2ccc(F)cc2)N2CCN(C/C=C/c3ccccc3)CC2)cc1 [flunarizine, Flunarizine]",MCPyV infection,[20],blocks infection
same,"% JCPyV infection (ICW, TAg)",[3]; HEK-2C cells,No significant change in infection
same,"% JCPyV infection (ICW, TAg)",[3]; SVGA cells,No significant change in infection
